Compound activity from PubChem.
p-CIP stab down = compounds decreasing mouse p/CIP protein stability | 0.01% of 290,000 active | decrease of EGFP signal, % at 10 µM | Q05BA5 | F442A p/CIP-EGFP cells, EGFP fluorescence, 16 h;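 active = EGFP signal decrease of at least 30% at 10 µM or well 3 SD below plate mean, unless failing retest; inactive = the rest, including hits failing retest or dose response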
AI-2 QS mod = modulators of Vibrio harveyi AI-2 quorum sensing system | Vibrio harveyi JMH597 AI-2 luminescence/OD600 ratio, 9 h; hits give low values; strain lacks LuxN and CqsS sensors; 0 = neutral-control median | activity change, % at 7.5 µM | 0.4% of 300,000 active | AID 2094; in the data active = activity change below about -75%, passing the limit was not always enough;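 note: luminescence divided by OD600 gain over 9 h not by final OD600 alone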
UBC13 polyUb = blocks human UBC13 polyubiquitin chain formation | AID 485273 | P61088 | 0.47% of 330,000 active | inhibition, % at 20 µM | TR-FRET; in the data active = inhibition above about 45%, passing the limit was not always enough
Target sequence (P61088 whole entry, looked up): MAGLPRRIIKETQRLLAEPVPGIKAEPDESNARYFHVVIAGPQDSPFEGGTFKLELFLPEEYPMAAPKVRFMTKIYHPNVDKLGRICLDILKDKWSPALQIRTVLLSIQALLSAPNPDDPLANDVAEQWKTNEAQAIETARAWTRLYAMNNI
PP1 inh = blocks human PP1-alpha phosphatase, a PP5 counter-screen; P62136; purified PP1alpha, OMFP fluorescence; inhibition, % at 6.7 µM; 0.9% of 320,000 active;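 active = inhibition above the mean inhibition of all tested compounds plus 3 SD, computed separately for each screening campaign, cut at about 15% in these data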
Target sequence (P62136 whole entry, looked up): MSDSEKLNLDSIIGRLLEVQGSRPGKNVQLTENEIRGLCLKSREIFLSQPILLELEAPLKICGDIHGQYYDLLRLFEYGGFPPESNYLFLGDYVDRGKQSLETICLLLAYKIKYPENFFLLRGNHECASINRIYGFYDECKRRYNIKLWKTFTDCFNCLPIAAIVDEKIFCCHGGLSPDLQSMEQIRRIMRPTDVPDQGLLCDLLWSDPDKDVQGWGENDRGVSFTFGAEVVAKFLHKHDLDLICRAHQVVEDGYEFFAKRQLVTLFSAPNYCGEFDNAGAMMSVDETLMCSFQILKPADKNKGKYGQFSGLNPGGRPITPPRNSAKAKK
T cruzi repl = blocks replication of Trypanosoma cruzi. inhibition, % (test concentration not listed). 1.4% of 300,000 active. AID 1885. T. cruzi beta-gal in NIH3T3, luminescence, 90 h;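 active = mean inhibition across valid replicates above about 55%, limit read from the data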;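 note: signal also drops with host cell toxicity which is not excluded here; higher percent means less beta-gal luminescence so fewer parasites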
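System: NIH/3T3 fibroblasts plus reporter T. cruzi. Medium: DMEM plus 2% FBS. Probe or stimulus: 5000 reporter trypomastigotes per well. Compound: single 50 nL compound addition per well in DMSO. Incubation: co-culture of at least 90 h after 3 h attachment. Detection: GalScreen β-gal luminescence, detergent lysis, 60 min. Evaluation: parasite load inhibition, %.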
Hits are given with their value. Rows were chosen to be rich in hits. Some 2.8% of all compounds tested hit in one or more screens of this group.

How did Cc1nn(-c2ccc([N+](=O)[O-])cc2)c2c1C(c1cccc(Br)c1)N1C(=N2)C(=O)Nc2ccccc21 (stereo unspecified) do in these assays?
p-CIP stab down: inactive; AI-2 QS mod: inactive; UBC13 polyUb: inactive; PP1 inh: inactive; T cruzi repl: 82

Results for CC(C)CC(=O)NC(=S)NNC(=O)c1ccc([N+](=O)[O-])cc1 ?
p-CIP stab down: inactive; AI-2 QS mod: inactive; UBC13 polyUb: inactive; PP1 inh: inactive; T cruzi repl: inactive

What do the screens show for `Cc1ccc(NC(=O)COc2ccc(Br)cn2)cc1`?
p-CIP stab down: inactive; AI-2 QS mod: inactive; UBC13 polyUb: inactive; PP1 inh: inactive; T cruzi repl: inactive

How did OC(CN1CCN(Cc2ccccc2)CC1)c1ccc(Br)cc1 (stereo unspecified) do in these assays?
AI-2 QS mod: inactive; UBC13 polyUb: inactive; PP1 inh: inactive; T cruzi repl: 57.2

Results for OCCN1CCN(C2Cc3cc(Cl)ccc3Sc3ccc(Cl)cc32)CC1 (stereo unspecified) (tested in a mixture with another compound) ?
p-CIP stab down: inactive; AI-2 QS mod: inactive; UBC13 polyUb: inactive; PP1 inh: 15; T cruzi repl: inactive

Results for COc1ccccc1CN(Cc1cc2c(C)ccc(C)c2[nH]c1=O)Cc1nnnn1Cc1ccco1 ?
p-CIP stab down: inactive; AI-2 QS mod: inactive; UBC13 polyUb: inactive; PP1 inh: inactive; T cruzi repl: inactive

What do the screens show for `C=C(C)C1CC=C(CN2CCN(Cc3ccccc3)CC2)CC1` (stereo unspecified)?
p-CIP stab down: inactive; AI-2 QS mod: inactive; UBC13 polyUb: inactive; PP1 inh: inactive; T cruzi repl: 57

How did Cc1cccc2cc(CN(Cc3ccco3)C(=O)Nc3cccc(C#N)c3)c(Cl)nc12 do in these assays?
p-CIP stab down: inactive; AI-2 QS mod: inactive; UBC13 polyUb: inactive; PP1 inh: inactive; T cruzi repl: 60

How did CCCCCc1cc(=O)oc2c(C(CCN3CCN(c4ccccc4)CC3)c3ccc4c(c3)OCO4)c(OC)cc(OC)c12 (stereo unspecified) do in these assays?
p-CIP stab down: inactive; AI-2 QS mod: inactive; UBC13 polyUb: inactive; PP1 inh: inactive; T cruzi repl: inactive

What do the screens show for `COCCNC(=O)NC(=O)CSc1nc(C)c(C)c(C)n1`?
p-CIP stab down: inactive; AI-2 QS mod: inactive; UBC13 polyUb: inactive; PP1 inh: inactive; T cruzi repl: inactive

Results for Cc1ccc(NC(=O)CSc2nc3ccccc3c(=O)n2CCCN2CCCCC2)cc1Cl ?
p-CIP stab down: inactive; AI-2 QS mod: inactive; UBC13 polyUb: inactive; PP1 inh: inactive; T cruzi repl: 56.5

What do the screens show for `O=C1[C@H]2[C@@H](c3ccc(F)cc3)N3C(=O)N(c4ccc(Br)cc4)C(=O)[C@@]3(Cc3ccc(Cl)cc3)[C@H]2C(=O)N1C1CCCCC1`?
p-CIP stab down: inactive; AI-2 QS mod: inactive; UBC13 polyUb: inactive; PP1 inh: inactive; T cruzi repl: inactive

What do the screens show for `Cc1c(Cl)cccc1NC(=O)CNC(=O)Cc1n[nH]c(=O)c2ccccc12`?
UBC13 polyUb: inactive

How did Cc1ccc(C(=O)C[n+]2cccc3cc(C)ccc32)cc1 do in these assays?
p-CIP stab down: inactive; AI-2 QS mod: inactive; UBC13 polyUb: inactive; PP1 inh: inactive; T cruzi repl: 58

What do the screens show for `Cc1cccc2cc(CN(Cc3ccc(F)cc3)Cc3nnnn3C3CCCC3)c(=O)[nH]c12`?
p-CIP stab down: inactive; AI-2 QS mod: inactive; UBC13 polyUb: inactive; PP1 inh: inactive; T cruzi repl: 55.6

What do the screens show for `COc1cccc(C(=O)OC2CCN(C)CC2)c1`?
p-CIP stab down: inactive; AI-2 QS mod: inactive; UBC13 polyUb: inactive; PP1 inh: inactive; T cruzi repl: 70

What do the screens show for `CCCC[C@H]1COCCS(=O)(=O)N1Cc1cccc([N+](=O)[O-])c1`?
p-CIP stab down: inactive; AI-2 QS mod: inactive; UBC13 polyUb: inactive; PP1 inh: inactive; T cruzi repl: inactive

What do the screens show for `COc1cccc(C2CC(c3ccccc3Cl)n3ncnc3N2)c1` (stereo unspecified)?
p-CIP stab down: inactive; AI-2 QS mod: inactive; UBC13 polyUb: inactive; PP1 inh: inactive; T cruzi repl: inactive

How did Cc1ccc(NC(=O)N(Cc2ccco2)Cc2cc3cc(C)cc(C)c3nc2Cl)cc1 do in these assays?
p-CIP stab down: inactive; AI-2 QS mod: inactive; T cruzi repl: 56

What do the screens show for `Cc1cc(C(C)(C)C)ccc1OCCCCN1CCCC1`?
p-CIP stab down: inactive; AI-2 QS mod: inactive; UBC13 polyUb: inactive; PP1 inh: inactive; T cruzi repl: inactive

What do the screens show for `Cc1ccc(Oc2coc3cc(O)ccc3c2=O)cc1`?
p-CIP stab down: inactive; AI-2 QS mod: -93.9; UBC13 polyUb: inactive; PP1 inh: inactive; T cruzi repl: inactive

What do the screens show for `CCN(CC)c1ccc(/C=N/Nc2nc3ccccc3[nH]2)c(O)c1`?
p-CIP stab down: inactive; AI-2 QS mod: inactive; UBC13 polyUb: inactive; PP1 inh: inactive; T cruzi repl: 59.0

Results for C(=N\Nc1nc2ccccc2[nH]1)/c1ccccn1 ?
p-CIP stab down: inactive; AI-2 QS mod: inactive; T cruzi repl: 68.7

Results for Fc1ccc(-n2cc(-c3ccccc3)c3c(=S)nc[nH]c32)cc1 ?
p-CIP stab down: inactive; AI-2 QS mod: inactive; UBC13 polyUb: inactive; PP1 inh: inactive; T cruzi repl: inactive

How did COc1ccc(CCCc2nnc(SCc3nc4ccccc4c(=O)[nH]3)n2C)c(C)c1 do in these assays?
p-CIP stab down: inactive; AI-2 QS mod: inactive; UBC13 polyUb: inactive; PP1 inh: inactive; T cruzi repl: inactive

Results for CC1(C)CC(N2CCCC2)=CC(=[N+]2CCCCCC2)C1 ?
p-CIP stab down: inactive; AI-2 QS mod: inactive; UBC13 polyUb: inactive; PP1 inh: inactive; T cruzi repl: 56.9

What do the screens show for `C#CCOCCOCCOCCNc1nc(N2CCN(C(=O)[C@H]([C@@H](C)CC)n3cc(CCCCN)nn3)CC2)nc(N2CCN(C(=O)[C@H](CCCCN)n3cc(CC(C)O)nn3)CC2)n1` (stereo partly specified)?
UBC13 polyUb: inactive; PP1 inh: inactive

Results for N#CC1=C(N)Oc2n[nH]c(-c3ccccc3)c2C12C(=O)Nc1ccccc12 (stereo unspecified) ?
p-CIP stab down: inactive; AI-2 QS mod: inactive; UBC13 polyUb: inactive; PP1 inh: inactive; T cruzi repl: inactive

What do the screens show for `CN1CCN(c2nc(-c3ccccc3)nc(-c3ccc(F)cc3)c2C#N)CC1`?
p-CIP stab down: inactive; AI-2 QS mod: inactive; UBC13 polyUb: inactive; PP1 inh: inactive; T cruzi repl: 55.5

What do the screens show for `COc1nc(Nc2nc3ccccc3c(=O)[nH]2)nc2ccc(C)cc12`?
p-CIP stab down: inactive; AI-2 QS mod: inactive; UBC13 polyUb: inactive; PP1 inh: inactive; T cruzi repl: 58.3

What do the screens show for `Cc1ccc(OCC(=O)Nc2cc(S(=O)(=O)N3CCCCC3)ccc2N2CCN(C)CC2)c(C)c1`?
AI-2 QS mod: inactive; UBC13 polyUb: inactive; PP1 inh: inactive; T cruzi repl: 59.9

What do the screens show for `Cc1ccc(C(CNS(=O)(=O)c2ccc([N+](=O)[O-])cc2)N2CCN(C)CC2)cc1` (stereo unspecified)?
AI-2 QS mod: inactive; UBC13 polyUb: inactive; PP1 inh: inactive; T cruzi repl: 58

How did COc1ccc(CNC(=O)CCCN2C(=O)NC3(CCCC3)C2=O)cc1 do in these assays?
UBC13 polyUb: inactive; PP1 inh: inactive

What do the screens show for `COc1ccc(OCCN(C)C(=O)c2cccc(S(=O)(=O)N(C)c3ccccc3)c2)cc1`?
UBC13 polyUb: inactive; PP1 inh: inactive

Results for Cc1cc(N2CCN(C)CC2)nc2ccc(NC(=S)NCCCN3CCc4ccccc4C3)cc12 ?
p-CIP stab down: inactive; AI-2 QS mod: inactive; UBC13 polyUb: inactive; PP1 inh: inactive; T cruzi repl: inactive

Results for COc1ccc(S(=O)(=O)N2CCN(C)CC2)cc1NC(=O)c1ccccc1C ?
p-CIP stab down: inactive; AI-2 QS mod: inactive; UBC13 polyUb: inactive; PP1 inh: inactive; T cruzi repl: inactive

What do the screens show for `C#CCOCCOCCOCCNc1nc(N2CCN(C(=O)CCCCCCCCCCNC(=O)Cn3cc(C[C@@H](C)O)nn3)CC2)nc(N2CCN(C(=O)CCCCCCCCCCNC(=O)[C@@H]([C@H](C)O)n3cc(C)nn3)CC2)n1`?
UBC13 polyUb: inactive; PP1 inh: inactive
